Assay results: ChEMBL document CHEMBL1287807, “Novel TNF-α converting enzyme (TACE) inhibitors as potential treatment for inflammatory diseases” (Bioorg Med Chem Lett, 2010)

Assays:
[1] = test system: Blood; test: Antiinflammatory activity in human whole blood assessed as inhibition of LPS-induced TNFalpha production after 3.5 hrs by ELISA; assay type: functional
In short: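 Human whole blood, diluted 1:1 in serum-free RPMI with L-glutamine, Pen-Strep and HEPES, is preincubated with compound for 1 h at 37 °C. It is then stimulated with LPS. Supernatant is harvested after 3.5 h incubation, and TNF-α concentration is measured by ELISA.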

[2] = target: Disintegrin and metalloproteinase domain-containing protein 17 (Homo sapiens, UniProt P78536); test: Inhibition of TACE
[3] = AUC in monkey at 3 mg/kg, po; assay type: ADME, organism-based, Macaca mulatta; parameters: dose 3 mg/kg, route oral; details: rhesus monkey, plasma
In short: (§1)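 Compound dosed as its Na+ salt, intravenously or orally, at the dose given in each line. AUC is reported in uM.h.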

[4] = target: T1, Disintegrin and metalloproteinase domain-containing protein 10 (Homo sapiens, UniProt O14672); test: Inhibition of ADAM10
T1 sequence (O14672 whole entry): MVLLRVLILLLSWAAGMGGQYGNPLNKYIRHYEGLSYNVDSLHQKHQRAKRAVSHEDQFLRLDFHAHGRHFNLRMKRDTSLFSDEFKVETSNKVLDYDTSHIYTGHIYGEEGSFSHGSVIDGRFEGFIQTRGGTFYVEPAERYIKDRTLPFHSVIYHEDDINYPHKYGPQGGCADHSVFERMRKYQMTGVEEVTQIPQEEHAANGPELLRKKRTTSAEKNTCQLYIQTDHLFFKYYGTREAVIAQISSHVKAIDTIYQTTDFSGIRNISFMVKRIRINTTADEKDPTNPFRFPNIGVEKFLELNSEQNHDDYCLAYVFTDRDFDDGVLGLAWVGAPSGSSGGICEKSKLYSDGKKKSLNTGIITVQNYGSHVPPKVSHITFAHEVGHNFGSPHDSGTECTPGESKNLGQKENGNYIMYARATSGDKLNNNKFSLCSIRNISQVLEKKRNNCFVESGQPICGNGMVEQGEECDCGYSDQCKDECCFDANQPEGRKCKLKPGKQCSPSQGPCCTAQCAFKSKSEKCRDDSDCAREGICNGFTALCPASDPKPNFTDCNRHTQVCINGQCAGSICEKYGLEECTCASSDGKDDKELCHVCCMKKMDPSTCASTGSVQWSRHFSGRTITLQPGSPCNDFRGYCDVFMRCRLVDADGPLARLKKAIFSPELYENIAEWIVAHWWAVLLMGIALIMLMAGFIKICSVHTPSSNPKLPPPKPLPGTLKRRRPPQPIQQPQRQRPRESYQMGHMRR

[5] = AUC in dog at 5 mg/kg, po; assay type: ADME, organism-based, Canis lupus familiaris; parameters: dose 5 mg/kg, route oral; details: plasma
[6] = target: Stromelysin-1 (Homo sapiens, UniProt P08254); test: Inhibition of MMP3
[7] = Half life in rat at 3 mg/kg, iv; assay type: ADME, organism-based; parameters: dose 3 mg/kg, route intravenous; details: in vivo
[8] = AUC in dog at 0.5 mg/kg, iv; assay type: ADME, organism-based, Canis lupus familiaris; parameters: dose 0.5 mg/kg, route intravenous; details: plasma
[9] = target: 72 kDa type IV collagenase (Homo sapiens, UniProt P08253); test: Inhibition of MMP2
[10] = Oral bioavailability in dog at 5 mg/kg; assay type: ADME, organism-based, Canis lupus familiaris; details: in vivo
[11] = target: Collagenase 3 (Homo sapiens, UniProt P45452); test: Inhibition of MMP13
[12] = AUC in monkey at 1 mg/kg, iv; assay type: ADME, organism-based, Macaca mulatta; parameters: dose 1 mg/kg, route intravenous; details: rhesus monkey, plasma; in short: as §1
[13] = Tmax in monkey at 3 mg/kg, po; assay type: ADME, organism-based, Macaca mulatta; parameters: dose 3 mg/kg, route oral; details: rhesus monkey, in vivo
[14] = target: Matrix metalloproteinase-9 (Homo sapiens, UniProt P14780); test: Inhibition of MMP9
[15] = Tmax in rat at 10 mg/kg, po; assay type: ADME, organism-based; parameters: dose 10 mg/kg, route oral; details: in vivo
[16] = Oral bioavailability in rat at 10 mg/kg; assay type: ADME, organism-based; details: in vivo
[17] = AUC in rat at 3 mg/kg, iv; assay type: ADME, organism-based; parameters: dose 3 mg/kg, route intravenous; details: plasma; in short: as §1
[18] = Tmax in dog at 5 mg/kg, po; assay type: ADME, organism-based, Canis lupus familiaris; parameters: dose 5 mg/kg, route oral; details: in vivo
[19] = target: T2, Interstitial collagenase (Homo sapiens, UniProt P03956); test: Inhibition of MMP1
T2 sequence (P03956 whole entry): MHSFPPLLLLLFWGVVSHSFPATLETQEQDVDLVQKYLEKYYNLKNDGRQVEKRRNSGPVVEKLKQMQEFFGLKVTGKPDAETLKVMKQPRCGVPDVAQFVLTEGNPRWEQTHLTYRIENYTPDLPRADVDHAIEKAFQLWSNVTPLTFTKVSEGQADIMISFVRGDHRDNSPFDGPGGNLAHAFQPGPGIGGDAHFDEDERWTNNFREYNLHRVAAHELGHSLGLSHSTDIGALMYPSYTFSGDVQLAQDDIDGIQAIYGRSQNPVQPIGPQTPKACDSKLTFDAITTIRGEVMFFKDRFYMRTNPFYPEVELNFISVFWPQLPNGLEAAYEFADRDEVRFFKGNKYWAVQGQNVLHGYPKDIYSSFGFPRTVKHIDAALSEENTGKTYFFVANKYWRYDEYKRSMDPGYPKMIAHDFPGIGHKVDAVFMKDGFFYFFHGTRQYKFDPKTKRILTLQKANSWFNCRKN

[20] = Oral bioavailability in monkey at 3 mg/kg; assay type: ADME, organism-based, Macaca mulatta; details: rhesus monkey, in vivo
[21] = Half life in monkey at 1 mg/kg, iv; assay type: ADME, organism-based, Macaca mulatta; parameters: dose 1 mg/kg, route intravenous; details: rhesus monkey, in vivo
[22] = Clearance in monkey at 1 mg/kg, iv; assay type: ADME, organism-based, Macaca mulatta; parameters: dose 1 mg/kg, route intravenous; details: rhesus monkey, in vivo
[23] = AUC in rat at 10 mg/kg, po; assay type: ADME, organism-based; parameters: dose 10 mg/kg, route oral; details: plasma; in short: as §1
[24] = Clearance in dog at 0.5 mg/kg, iv; assay type: ADME, organism-based, Canis lupus familiaris; parameters: dose 0.5 mg/kg, route intravenous; details: in vivo
[25] = Half life in dog at 0.5 mg/kg, iv; assay type: ADME, organism-based, Canis lupus familiaris; parameters: dose 0.5 mg/kg, route intravenous; details: in vivo
[26] = Clearance in rat at 3 mg/kg, iv; assay type: ADME, organism-based; parameters: dose 3 mg/kg, route intravenous; details: in vivo
[27] = target: T3, Matrilysin (Homo sapiens, UniProt P09237); test: Inhibition of MMP7
T3 sequence (P09237 whole entry): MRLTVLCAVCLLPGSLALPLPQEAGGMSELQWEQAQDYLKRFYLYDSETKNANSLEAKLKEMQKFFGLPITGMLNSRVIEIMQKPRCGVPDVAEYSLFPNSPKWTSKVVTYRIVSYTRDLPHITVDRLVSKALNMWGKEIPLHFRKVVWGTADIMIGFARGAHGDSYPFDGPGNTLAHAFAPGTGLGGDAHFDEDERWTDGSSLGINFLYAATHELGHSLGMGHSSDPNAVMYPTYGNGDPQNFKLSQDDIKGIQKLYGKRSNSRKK

Chain of Disintegrin and metalloproteinase domain-containing protein 17 (P78536 whole entry, the tested form may be a part): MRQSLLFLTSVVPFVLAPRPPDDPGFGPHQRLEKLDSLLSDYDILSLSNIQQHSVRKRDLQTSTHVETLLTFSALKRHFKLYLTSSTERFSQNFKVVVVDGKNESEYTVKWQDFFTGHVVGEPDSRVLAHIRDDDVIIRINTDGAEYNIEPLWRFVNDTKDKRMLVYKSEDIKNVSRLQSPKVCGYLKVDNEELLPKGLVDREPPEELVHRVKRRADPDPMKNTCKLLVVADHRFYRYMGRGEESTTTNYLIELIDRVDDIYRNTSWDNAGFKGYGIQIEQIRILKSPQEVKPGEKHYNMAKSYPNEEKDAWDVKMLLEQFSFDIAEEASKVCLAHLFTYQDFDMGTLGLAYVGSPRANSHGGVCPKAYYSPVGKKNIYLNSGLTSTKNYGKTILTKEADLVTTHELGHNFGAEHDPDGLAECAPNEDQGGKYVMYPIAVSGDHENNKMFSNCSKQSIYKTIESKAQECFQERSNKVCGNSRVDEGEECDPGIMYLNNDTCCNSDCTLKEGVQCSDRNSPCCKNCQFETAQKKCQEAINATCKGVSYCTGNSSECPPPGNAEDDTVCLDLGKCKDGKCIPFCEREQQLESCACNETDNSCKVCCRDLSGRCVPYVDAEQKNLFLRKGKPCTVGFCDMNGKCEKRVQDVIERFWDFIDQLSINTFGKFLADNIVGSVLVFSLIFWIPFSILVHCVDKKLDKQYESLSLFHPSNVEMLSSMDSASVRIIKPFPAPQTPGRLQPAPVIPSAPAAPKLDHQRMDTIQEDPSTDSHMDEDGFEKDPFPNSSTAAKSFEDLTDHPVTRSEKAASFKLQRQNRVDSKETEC
Chain of Matrix metalloproteinase-9 (P14780 whole entry): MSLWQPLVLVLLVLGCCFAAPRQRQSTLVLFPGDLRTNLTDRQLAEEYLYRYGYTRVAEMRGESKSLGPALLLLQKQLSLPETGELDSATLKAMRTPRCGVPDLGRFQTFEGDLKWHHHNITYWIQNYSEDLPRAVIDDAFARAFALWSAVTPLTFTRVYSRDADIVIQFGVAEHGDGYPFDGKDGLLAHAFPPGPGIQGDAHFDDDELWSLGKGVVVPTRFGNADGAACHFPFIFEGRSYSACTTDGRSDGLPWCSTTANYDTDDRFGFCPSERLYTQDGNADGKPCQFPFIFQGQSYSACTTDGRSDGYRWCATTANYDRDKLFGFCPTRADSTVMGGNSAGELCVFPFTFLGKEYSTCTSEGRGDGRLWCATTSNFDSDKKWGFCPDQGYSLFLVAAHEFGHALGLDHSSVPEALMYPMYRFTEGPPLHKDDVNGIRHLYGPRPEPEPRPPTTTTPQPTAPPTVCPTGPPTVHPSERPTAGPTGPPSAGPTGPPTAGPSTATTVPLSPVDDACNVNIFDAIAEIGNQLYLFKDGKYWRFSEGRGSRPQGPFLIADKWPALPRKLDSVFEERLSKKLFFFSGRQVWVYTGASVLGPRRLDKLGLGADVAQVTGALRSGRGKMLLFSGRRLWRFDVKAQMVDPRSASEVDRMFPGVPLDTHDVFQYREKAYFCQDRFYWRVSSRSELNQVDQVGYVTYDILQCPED
Chain of Stromelysin-1 (P08254 whole entry): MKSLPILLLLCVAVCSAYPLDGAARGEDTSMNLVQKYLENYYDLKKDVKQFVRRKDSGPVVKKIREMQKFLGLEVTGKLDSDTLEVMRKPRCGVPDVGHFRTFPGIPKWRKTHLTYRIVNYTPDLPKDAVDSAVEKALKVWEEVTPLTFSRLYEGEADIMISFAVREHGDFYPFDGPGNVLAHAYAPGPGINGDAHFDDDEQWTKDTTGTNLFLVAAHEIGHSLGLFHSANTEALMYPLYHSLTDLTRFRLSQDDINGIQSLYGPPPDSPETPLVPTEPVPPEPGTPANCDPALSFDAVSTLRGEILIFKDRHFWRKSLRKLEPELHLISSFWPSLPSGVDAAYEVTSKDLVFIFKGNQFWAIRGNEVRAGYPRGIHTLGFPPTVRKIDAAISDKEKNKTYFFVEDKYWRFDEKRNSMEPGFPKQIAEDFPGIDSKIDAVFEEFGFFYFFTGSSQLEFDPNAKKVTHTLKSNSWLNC
Chain of 72 kDa type IV collagenase (P08253 whole entry): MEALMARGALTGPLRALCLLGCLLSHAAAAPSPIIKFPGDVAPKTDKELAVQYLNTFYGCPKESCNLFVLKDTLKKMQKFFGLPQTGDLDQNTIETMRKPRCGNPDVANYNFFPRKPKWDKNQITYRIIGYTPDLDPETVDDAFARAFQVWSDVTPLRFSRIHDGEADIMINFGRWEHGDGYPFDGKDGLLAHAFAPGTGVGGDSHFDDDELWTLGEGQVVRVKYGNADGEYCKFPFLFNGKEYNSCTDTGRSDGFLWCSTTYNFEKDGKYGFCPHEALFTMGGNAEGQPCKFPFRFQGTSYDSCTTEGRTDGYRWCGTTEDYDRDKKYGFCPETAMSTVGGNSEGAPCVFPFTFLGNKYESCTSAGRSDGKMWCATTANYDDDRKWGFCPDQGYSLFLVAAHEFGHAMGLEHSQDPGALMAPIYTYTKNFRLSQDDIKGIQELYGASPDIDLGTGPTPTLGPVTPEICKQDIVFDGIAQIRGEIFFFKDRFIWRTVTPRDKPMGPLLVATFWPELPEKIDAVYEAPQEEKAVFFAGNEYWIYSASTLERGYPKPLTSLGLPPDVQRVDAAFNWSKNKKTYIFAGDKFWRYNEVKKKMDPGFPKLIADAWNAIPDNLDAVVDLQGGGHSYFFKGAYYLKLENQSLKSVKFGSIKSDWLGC

COc1ccc2c(c1)C(=O)N(C[C@@]1(C#Cc3ccc4[nH]cnc4c3)NC(=O)NC1=O)C2
Activity [1]: 211 nM
Ki [2]: 0.6 nM

COc1ccc2c(c1)C(=O)N(C[C@@]1(C#Cc3ccc(C(=O)NC4CC4)cc3)NC(=O)NC1=O)C2
Activity [1]: 487 nM
Ki [2]: 2.55 nM

COc1ccc2c(c1)C(=O)N(C[C@@]1(C#Cc3ccc4cc[nH]c4c3)NC(=O)NC1=O)C2
Activity [1]: 2965 nM
Ki [2]: 0.19 nM

COc1ccc2c(c1)C(=O)N(C[C@@]1(C#Cc3ccccc3C)NC(=O)NC1=O)C2
Activity [1]: 3142 nM
Ki [2]: 2 nM

COc1ccc2c(c1)C(=O)N(C[C@@]1(C#Cc3ccc(/C(=N/O)N4CCN(C)CC4)cc3)NC(=O)NC1=O)C2
Activity [1]: 33 nM
Ki [2]: 0.22 nM

COc1ccc2c(c1)C(=O)N(C[C@@]1(C#Cc3cccc(C(N)=O)c3)NC(=O)NC1=O)C2
Ki [2]: 0.85 nM

COc1ccc2c(c1)C(=O)N(C[C@@]1(C#Cc3cccc(F)c3)NC(=O)NC1=O)C2
Activity [1]: 873 nM
Ki [2]: 0.2 nM

CCN1CCN(c2ccc(O)c(-c3ccc(C#C[C@]4(CN5Cc6ccc(OC)cc6C5=O)NC(=O)NC4=O)cc3F)n2)CC1
Activity [1]: 40 nM
Ki [2]: 0.1 nM

COc1ccc2c(c1)C(=O)N(C[C@@]1(C#Cc3ccc(F)cc3)NC(=O)NC1=O)C2
Activity [1]: 1675 nM
Ki [2]: 0.26 nM

CCN1CCN(Cc2ccc(C#C[C@]3(CN4Cc5ccc(OC)cc5C4=O)NC(=O)NC3=O)cc2)CC1
Activity [1]: 239 nM
Ki [2]: 0.29 nM

COc1ccc2c(c1)C(=O)N(C[C@@]1(C#Cc3ccc4[nH]ccc4c3)NC(=O)NC1=O)C2
Activity [1]: 751 nM
Ki [2]: 0.17 nM

COc1ccc2c(c1)C(=O)N(C[C@@]1(C#Cc3ccc(C(C)=O)cc3)NC(=O)NC1=O)C2
Activity [1]: 352 nM
Ki [2]: 0.5 nM

COc1ccc2c(c1)C(=O)N(C[C@@]1(C#Cc3ccc(C(N)=O)cc3)NC(=O)NC1=O)C2
Activity [1]: 165 nM
Ki [2]: 0.56 nM

COc1ccc2c(c1)C(=O)N(C[C@@]1(C#Cc3ccc(/C=N/O)cc3)NC(=O)NC1=O)C2
Activity [1]: 167 nM
Ki [2]: 0.16 nM

COc1ccc2c(c1)C(=O)N(C[C@@]1(C#Cc3ccc4cnn(C)c4c3)NC(=O)NC1=O)C2
Activity [1]: 10400 nM
Ki [2]: 0.52 nM

COc1ccc2c(c1)C(=O)N(C[C@@]1(C#Cc3ccc(CC4CCN(C)CC4)nc3)NC(=O)NC1=O)C2
Activity [1]: 195 nM
Ki [2]: 0.47 nM

COc1ccc2c(c1)C(=O)N(C[C@@]1(C#Cc3ccc4[nH]c(=O)[nH]c4c3)NC(=O)NC1=O)C2
Activity [1]: 240 nM
Ki [2]: 0.53 nM

COc1ccc2c(c1)C(=O)N(C[C@@]1(C#Cc3cnc4[nH]cnc4c3)NC(=O)NC1=O)C2
Activity [1]: 193 nM
Ki [2]: 0.92 nM

COc1ccc2c(c1)C(=O)N(C[C@@]1(C#Cc3cccc(C(C)C)c3)NC(=O)NC1=O)C2
Activity [1]: 19000 nM
Ki [2]: 0.5 nM

COc1ccc2c(c1)C(=O)N(C[C@@]1(C#Cc3ccccc3C(N)=O)NC(=O)NC1=O)C2
Activity [1]: 5311 nM
Ki [2]: 2.78 nM

COc1ccc2c(c1)C(=O)N(C[C@@]1(C#Cc3ccc([C@H](C)N)cc3)NC(=O)NC1=O)C2
Activity [1]: 621 nM
Ki [2]: 2.35 nM

COc1ccc2c(c1)C(=O)N(C[C@@]1(C#Cc3ccccc3F)NC(=O)NC1=O)C2
Activity [1]: 617 nM
Ki [2]: 0.13 nM

COc1ccc2c(c1)C(=O)N(C[C@@]1(C#Cc3cccc(C#N)c3)NC(=O)NC1=O)C2
Activity [1]: 273 nM
Ki [2]: 0.06 nM

COc1ccc2c(c1)C(=O)N(C[C@@]1(C#Cc3ccccc3)NC(=O)NC1=O)C2
Activity [1]: 784 nM
Ki [2]: 0.14 nM

COc1ccc2c(c1)C(=O)N(C[C@@]1(C#Cc3ccc(-c4ncccc4O)cc3)NC(=O)NC1=O)C2
Activity [1]: 117 nM
Ki [2]: 0.07 nM

CCN1CCN(/C(=N\O)c2ccc(C#C[C@]3(CN4Cc5ccc(OC)cc5C4=O)NC(=O)NC3=O)cn2)CC1
Activity [1]: 87 nM
Ki [2]: 0.18 nM

COc1ccc2c(c1)C(=O)N(C[C@@]1(C#Cc3cccnc3)NC(=O)NC1=O)C2
AUC [3]: 2.6 µM·h
IC50 [4]: 22 nM
AUC [5]: 1.1 µM·h
IC50 [6]: 5800 nM
half-life [7]: 2.2 h
AUC [8]: 1.3 µM·h
IC50 [9]: 431 nM
bioavailability [10]: 9%
Activity [1]: 220 nM
IC50 [11]: 2920 nM
AUC [12]: 3.8 µM·h
Tmax [13]: 1.2 h
IC50 [14]: 1010 nM
Tmax [15]: 2.2 h
bioavailability [16]: 15%
AUC [17]: 7.3 µM·h
Tmax [18]: 6 min
Ki [2]: 0.62 nM
IC50 [19]: 5200 nM
bioavailability [20]: 23%
half-life [21]: 2.4 h
clearance [22]: 217 mL/min/kg
AUC [23]: 4 µM·h
clearance [24]: 317 mL/min/kg
half-life [25]: 0.9 h
clearance [26]: 317 mL/min/kg
IC50 [27]: > 40000 nM

COc1ccc2c(c1)C(=O)N(C[C@@]1(C#Cc3cccc(C)c3)NC(=O)NC1=O)C2
Activity [1]: 5148 nM
Ki [2]: 0.72 nM

COc1ccc(C#C[C@]2(CN3Cc4ccc(OC)cc4C3=O)NC(=O)NC2=O)cc1
Activity [1]: 1332 nM
Ki [2]: 0.41 nM

CCN1CCN(/C(=N\O)c2ccc(C#C[C@]3(CN4Cc5ccc(OC)cc5C4=O)NC(=O)NC3=O)cc2)CC1
Activity [1]: 20 nM
Ki [2]: 0.16 nM
